Sampled rows, rich in hits. Any-hit rate of the full collection: about 4.3%.
OX1R antag-1: human HCRTR1 antagonism; O43613; CHO/OX1R cells, Fluo-8 calcium fluorescence, orexin A; inhibition, % at 5 µM; actives 0.43% (n = 330,000); AID 434989;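 active = inhibition above its plate's threshold, mean inhibition of all tested compounds on the plate plus 3 SD, cut at about 37% in these data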;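 note: 0% = orexin A challenge wells and 100% = SB-334867-A antagonist wells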
GalR3 antagonist: antagonists of human GalR3. HEK293 GalR3-CNG cAMP membrane potential fluorescence; galR3 body fused to GalR1 C-terminus. actives 0.44% (n = 360,000). AID 651719. O60755. inhibition, % at 3 µM;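 active = inhibition above the screen-wide average plus 3 SD, cut at about 13% in these data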;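 note: forskolin and galanin both at EC90 stimulate the cells; cAMP rise reported by CNG channel membrane potential dye signal; 0% = forskolin plus galanin with DMSO and 100% = forskolin alone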
OX1R antag-2: antagonists of human orexin 1 receptor (OX1R) | O43613 | OX1R-expressing cells, FRET antagonist read-out | inhibition, % at 6.6 µM | actives 1.8% (n = 330,000); in the data active = inhibition mostly above about 38%, no sharp cut-off; inactive = mostly below about 40%;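 note: 0% = agonist challenge alone and 100% = reference antagonist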
CHO parental Ca: counter-screen: ATP calcium response change in parental CHO cells; parental CHO-K1, ATP-induced calcium, Fluo-8 fluorescence; inhibition, % at 5.6 µM; actives 0.63% (n = 330,000);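 active = inhibition above that plate's mean sample inhibition plus 3 SD, cut at about 26% in these data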;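 note: 0% = ATP-challenged DMSO wells and 100% = DMSO wells without ATP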
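Assay system: parental CHO cells; Read-out basis: percent inhibition of ATP-evoked calcium rise, normalized to controls; Benchmarks: ATP and no-ATP DMSO wells; Compound dosing: single nominal dose of 5.6 µM per compound; Signal: Fluo-8 calcium dye fluorescence; Also added: ATP as calcium-mobilizing challenge; Repeats: singlicate.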
TAAR1 antag: antagonists of human TAAR1; CHO RD-HGA16 TAAR1, Fluo-8 calcium fluorescence, antagonist; inhibition, % at 3 µM; actives 1.5% (n = 360,000);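 active = inhibition above a per-plate cutoff, the mean inhibition of test compounds on that plate plus 3 SD, cut at about 49% in these data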;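 note: 0% = DMSO plus EC80 beta-PEA response and 100% = DMSO alone without agonist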
Target sequence (Q96RJ0 whole entry, looked up): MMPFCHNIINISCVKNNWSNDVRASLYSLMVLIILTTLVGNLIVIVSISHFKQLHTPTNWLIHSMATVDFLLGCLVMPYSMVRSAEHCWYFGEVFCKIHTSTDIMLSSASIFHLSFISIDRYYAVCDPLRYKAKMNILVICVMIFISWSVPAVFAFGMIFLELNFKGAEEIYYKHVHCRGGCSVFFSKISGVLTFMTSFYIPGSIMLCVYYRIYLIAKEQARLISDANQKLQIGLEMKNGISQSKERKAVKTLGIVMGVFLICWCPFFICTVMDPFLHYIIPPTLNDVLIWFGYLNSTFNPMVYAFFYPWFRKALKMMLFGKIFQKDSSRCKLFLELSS
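Test system: CHO RD-HGA16 cells bearing hTAAR1 | Reagent: β-PEA, EC80 | Compound dosing: 3 µM, single point | Schedule: Dye loading 75 min at 37 °C, then 30 min room temperature | Signal: Calcium fluorescence with Fluo-8 | Evaluation: Percent inhibition of PEA-evoked calcium signal, max/basal emission ratio | Control set: DMSO-only wells and EC80 β-PEA-stimulated wells | Repeats: Singlicate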
TAAR1 agonist: agonists of human TAAR1 | Q96RJ0 | CHO RD-HGA16 TAAR1, Fluo-8 calcium fluorescence; vehicle wells 0%, saturating PEA agonist 100% | activation, % at 3 µM | actives 0.99% (n = 360,000);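 active = activation above the mean activation of all test compounds in the run plus 3 SD, cut at about 38% in these data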
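Benchmarks: low control DMSO, high control PEA (EC100); System: CHO RD-HGA16 cells carrying human TAAR1 plus Gα16; Detection: Fluo-8 fluorescence, 5 s baseline then 140 s kinetic read; Schedule: 17-24 h plating, Fluo-8 75 min 37 °C, 30 min RT; Read-out basis: % activation from peak over basal fluorescence ratio, DMSO-to-PEA scaled.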
TAAR1 ag confirm: human TAAR1 agonism, confirmed | CHO RD-HGA16 TAAR1, Fluo-8 calcium fluorescence; scaled: DMSO 0%, maximal phenethylamine 100% | AID 651783 | shares compounds with TAAR1 agonist | actives 82% (n = 2,400) | activation, % at 3 µM;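 active = activation above a cutoff set at the run's mean compound activation plus 3 SD, cut at about 39% in these data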
Ga16 ag counter: counter-screen for TAAR1 agonists: nonselective agonists in parental cells. shares compounds with TAAR1 agonist. CHO-Ga16 parental, Fluo-8 calcium fluorescence; normalized to maximal ATP response, DMSO zero. activation, % at 3 µM. actives 50% (n = 2,400). AID 651787;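 active = activation above the run cutoff, the mean activation over all tested wells plus 3 SD, cut at about 12% in these data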;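 note: 0% = DMSO wells and 100% = maximal ATP response on the peak over basal ratio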
TAAR1 desensitize: counter-screen for human TAAR1 agonists: agonists that desensitize TAAR1; shares compounds with TAAR1 agonist; AID 651951; CHO RD-HGA16 hTAAR1, Fluo-8 calcium, beta-PEA response inhibition; actives 46% (n = 2,400); inhibition, % at 3 µM;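 active = inhibition above the run cutoff, the mean inhibition of all test compounds plus 3 SD, cut at about 49% in these data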;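 note: beta-PEA stimulus applied at its EC80; loss of beta-PEA calcium signal after compound pretreatment read as receptor desensitization; 0% = DMSO with beta-PEA at EC80 and 100% = DMSO alone without agonist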
Ga16 antag count: counter-screen for TAAR1 agonists: nonselective Ga16 antagonists; shares compounds with TAAR1 agonist; CHO-Ga16 ATP-induced calcium, Fluo-8 fluorescence; inhibition, % at 3 µM; actives 39% (n = 2,400); AID 651952;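 active = inhibition above the plate's mean compound inhibition plus 3 SD, computed per plate, cut at about 22% in these data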;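 note: 0% = EC80 ATP with DMSO and 100% = DMSO wells without ATP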
An asterisk follows results filed as active; . = no result shown.

SMILES | OX1R antag-1 | GalR3 antagonist | OX1R antag-2 | CHO parental Ca | TAAR1 antag | TAAR1 agonist | TAAR1 ag confirm | Ga16 ag counter | TAAR1 desensitize | Ga16 antag count
COc1cc(OC)c(-n2cc(-c3ccc(OC)c(OC)c3)[nH]c2=S)cc1Cl | . | -12 | . | . | 35 | 96* | 2 | 2 | 1 | 5
O=C(COC(=O)c1cc(=O)[nH]c2ccccc12)c1ccccc1 | -5 | -1 | 27 | -14 | -25 | 10 | . | . | . | .
COc1ccc(NC(=O)CC2C(=O)N(C)C(=S)N2Cc2ccco2)cc1 (configuration not stated) | -6 | 3 | 5 | -10 | 5 | 1 | . | . | . | .
CCCCCc1ccc(-c2cn(Cc3ccc(C(=O)c4ccccc4)cc3)nn2)cc1 | -15 | -4 | 17 | -15 | -5 | 1 | . | . | . | .
COc1ccc(Cl)cc1S(=O)(=O)N1CCN(C(=O)c2n[nH]c(=O)c3ccccc23)CC1 | -23 | -2 | 4 | -14 | -5 | 3 | . | . | . | .
O=C1CC(c2ccccc2)CC(O)=C1C=NCCc1ccccc1 (configuration not stated) | -24 | -3 | 21 | -7 | 28 | 67* | 72* | 6 | 44 | 16
COc1ccc(C2=NOC(Cn3nc(C(=O)NCc4ccc(OC(F)(F)F)cc4)cc3-c3ccccc3)C2)cc1 (configuration not stated) | -1 | -3 | 14 | -10 | 24 | 2 | . | . | . | .
CN(CCNC(=O)c1cn(C)c2ccc(S(=O)(=O)N(C)C)cc2c1=O)CCc1ccccc1 | -26 | 2 | 6 | -20 | -17 | 44* | 55* | 1 | 5 | -8
COc1ccc(C(=O)NC(=S)NNC(=O)c2ccc3ccccc3n2)cc1 | -5 | -8 | 14 | -4 | -16 | 51* | 89* | 69* | 45 | 37*
c1ccc(C[C@H]2CN=C(Nc3ccccc3)N2CCCC2CCCCC2)cc1 | 0 | 3 | 5 | -24 | -2 | 47* | 20 | 3 | 13 | 13
Nc1ncnc2c1ncn2C1OC(CO)C2OC21 (configuration not stated) | . | -5 | . | . | -27 | 3 | . | . | . | .
O=C(NCC(=O)N(c1ccc(F)cc1)C(C(=O)NCC1CCCO1)c1ccccc1)c1ccco1 (configuration not stated) | -22 | -2 | 4 | -23 | 25 | 9 | . | . | . | .
O=C(NCC1CCCO1)c1ccc(NC(=O)c2ccc(Br)cc2)cc1 (configuration not stated) | -28 | -6 | 5 | -24 | -31 | 78* | 95* | 8 | 71* | 7
COC(=O)[C@]12CCCCC=C1N(Cc1ccc3c(c1)OCO3)C(=O)[C@H](CC(=O)NCCCCc1ccccc1)C2 | . | -7 | . | . | 23 | 1 | . | . | . | .
CCCOc1c(OC)cccc1C1CC(=O)Nc2cc3c(cc21)OCCO3 (configuration not stated) | -31 | -7 | 10 | -22 | -12 | 39* | 10 | 9 | -10 | -2
COCCn1c(-c2cccs2)nc2nc3ccccc3nc21 | -8 | -2 | 38 | -9 | 23 | 3 | . | . | . | .
COc1cc(/C=C2/SC(=S)N(Cc3ccccc3)C2=O)cc(Cl)c1O | 95* | -12 | -12 | 67* | 89* | 103* | 182* | 198* | 101* | 100*
Cc1ccc(Cn2nnc(C(=O)Nc3cccc(C)c3C)c2N)cc1 | 37* | -5 | 3 | 26 | 81* | 118* | 123* | 85* | 87* | 59*
COc1ccn(C2CCCCO2)c(=O)n1 (configuration not stated) | . | -2 | . | . | -8 | 2 | . | . | . | .
COc1ccc(Cl)cc1NC(=O)Nc1ccccc1C(N)=O | -4 | 4 | 4 | -13 | -6 | 2 | . | . | . | .
CN1CCN(C(c2ccc(C(F)(F)F)cc2)c2cc(Cl)c3cccnc3c2O)CC1 (configuration not stated) | 6 | -10 | 25 | 0 | 5 | 119* | 129* | 106* | 81* | 44*

Compound activity: PubChem, The Scripps Research Institute Molecular Screening Center
